PMC8603004 (EFSA Journal, 2021)
Marks after values point to notes of the source that are not given here.

What was measured:
[1] = Incubation of 14C‐3‐NOP in liver fractions; assay type: in vitro ADME, humans; details: human, liver S9 and liver cytosol
Method in brief: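 14C-labelled test compound was incubated with or without NAD+ in liver S9, cytosol and microsomes from Sprague–Dawley rat, Wistar Han rat, Beagle dog and human. Aliquots were taken at several time points and the proteins precipitated. Supernatants were analysed by liquid scintillation counting and radio-HPLC, and half-life was derived from the time course.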

[2] = First in vivo toxicokinetic study; design: species or system male Wistar rats
Method in brief: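 Male Wistar rats received a single oral dose of 500 mg/kg bw 14C-labelled test compound under OECD TG 417 and were killed 48 h post-dose. Total radioactivity was measured in plasma, excreta and selected organs and tissues. Tissue levels were expressed as μg test-compound-eq/g and recovery as % of applied dose.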

[3] = Second in vivo toxicokinetic study, metabolic profile in gut and plasma; design: species or system male Wistar rats
Method in brief: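 Single oral dose of 500 mg/kg bw 14C-labelled test compound to male Wistar rats. One animal per time point was killed at 1, 2 and 3 h post-dose and blood was collected. Stomach, small intestine, caecum and colon contents were removed for total radioactivity. Metabolites were characterised by NMR and/or LC/MS.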

[4] = ADME in four lactating cows; assay type: in vivo
[5] = tested on: Holstein Friesian dairy cows; assay: Tolerance study in dairy cows; assay type: in vivo; details: for Dry matter intake: 56 days
[6] = tested on: bone marrow cells of Wistar WI (Han) rats; assay: In vivo micronucleus test, oral gavage
Wistar rats [7] = assay: 90‐day oral gavage study; assay type: in vivo
Wistar rats [8] = assay: 52‐week oral gavage study; assay type: in vivo
Wistar rats [9] = assay: Two‐generation reproduction toxicity study; details: rat, in vivo
Wistar rats [10] = assay: Prenatal developmental toxicity study; details: rat, in vivo
[11] = Overall NOAEL and health‐based guidance value
[12] = tested on: human lymphoblastoid TK6 cells; assay: In vitro micronucleus assay; details: with and without S9, up to 1,220 μg/mL
[13] = Third in vitro rumen fluid trial; details: for 3‐NOP concentration remaining after 16 h: 39°C
[14] = Third in vitro rumen fluid trial; details: 39°C
[15] = 90.2 mg 3‐NOP/kg feed DM (× 0.8)
[16] = 106.8 mg 3‐NOP/kg feed DM (× 1)
[17] = 220.4 mg 3‐NOP/kg feed DM (× 2)

Q: What does the source list for `O=[N+]([O-])OCCCO` [3‐NOP, propan‐1,3‐diol‐mononitrate]?
A: half-life [1]: ~42 min; Mean overall recovery of the radioactivity applied ([2]; 48 h): 28%; Radioactivity recovered from tissues, organs and carcass ([2]; 48 h): 5.5 % of the dose; Radioactivity remaining in gastrointestinal content ([2]; 48 h): 0.2 % of the dose; Radioactivity concentration in adrenal glands ([2]; 48 h after 500 mg/kg bw): 113.9 μg 3‐NOP‐eq/g; Radioactivity concentration in brain ([2]; 48 h after 500 mg/kg bw): 31.2 μg NOP‐eq/g; Radioactivity concentration in fat ([2]; 48 h after 500 mg/kg bw): 23.5 μg NOP‐eq/g; Radioactivity concentration in kidney ([2]; 48 h after 500 mg/kg bw): 71.6 μg 3‐NOP‐eq/g; Radioactivity concentration in liver ([2]; 48 h after 500 mg/kg bw): 139.6 μg 3‐NOP‐eq/g; Radioactivity concentration in muscle ([2]; 48 h after 500 mg/kg bw): 27.1 μg NOP‐eq/g; Radioactivity recovered in total excreta ([2]; at 48 h): 20 % of the dose; Radioactivity recovered in urine ([2]; first 24 h): 17.6 % of the dose; Radioactivity recovered in urine ([2]; interval 24‐48 h): 0.3 % of the dose; Cmax radioactivity in plasma ([2]; single oral 500 mg/kg bw): about 600 μg 3‐NOP‐eq/g; Radioactivity in plasma after 48 h ([2]; single oral 500 mg/kg bw): 27 μg 3‐NOP‐eq/g; Time of Cmax radioactivity in plasma ([2]; single oral 500 mg/kg bw): 1 h; Radioactivity excreted in faeces ([2]; within 48 h): 2.3 % of the dose; Intact compound, share of radioactivity in small intestine content ([3]; 1 and 3 h after 500 mg/kg bw): < 4%; Intact compound, share of radioactivity in stomach content ([3]; 1 and 3 h after 500 mg/kg bw): more than 80%; Radioactivity in plasma ([3]; 1 h post‐dose): 713 μg 3‐NOP‐eq/g; Radioactivity in plasma ([3]; 2 h post‐dose): 522 μg 3‐NOP‐eq/g; Radioactivity in plasma ([3]; 3 h post‐dose): 156 μg 3‐NOP‐eq/g; Overall radioactivity recovered ([3]; after 1 h): 88 % of the dose; Overall radioactivity recovered ([3]; after 2 h): 78 % of the dose; Overall radioactivity recovered ([3]; after 3 h): 58 % of the dose; Radioactivity in urine ([3]; urine 0 to 2 h of one animal): 13.7 % of the applied dose; Radioactivity excreted via faeces, mean ([4]; 1.8 g/animal per day, 7 days): 2.7 % of radioactivity totally app; Radioactivity excreted via milk, mean ([4]; 1.8 g/animal per day, 7 days): 16.82 % of radioactivity totally app; Radioactivity excreted via urine, mean ([4]; 1.8 g/animal per day, 7 days): 4 % of radioactivity totally app; Radioactivity remaining in the total tissues ([4]; 1.8 g/animal per day, 7 days): 6.2 % of radioactivity totally app; Total radioactivity excreted ([4]; 1.8 g/animal per day, 7 days): 23.5%; Total recovery at sacrifice ([4]; 1.8 g/animal per day, 7 days): approximately 30%; 3‐NOP and NOPA in total excreta, worst‐case scenario ([4]; dairy cows): ≤ 0.2%; Residue in milk, not found above the LOQ ([4]; in vivo): < 8 μg 3‐NOP‐equivalents/kg; Residue in tissues, not found above the LOQ ([4]; in vivo): < 21 μg 3‐NOP‐equivalents/kg; Amount in urine ([4]; urine of one animal (day 2–day 6)): 0.1 % of the dose; ALT [5, 15]: 27* U/L; Albumin [5, 15]: 36 g/L; Amylase [5, 15]: 34 U/L; Body weight [5, 15]: 676 kg; Body weight change [5, 15]: 43.6 kg; Fat yield [5, 15]: 0.81 kg/day; Fibrinogen [5, 15]: 0.88 g/L; Haematocrit [5, 15]: 28* %; Haemoglobin d56 [5, 15]: 110 g/L; LDH d56 [5, 15]: 1249 U/L; Mean corpuscular haemoglobin [5, 15]: 16.5* pg; Milk yield [5, 15]: 28.7 kg/day; Monocytes d5 [5, 15]: 4.8e+08 L⁻¹; Monocytes d56 [5, 15]: 3.1e+08 L⁻¹; Ovary absolute size [5, 15]: 31.9 g; Ovary relative size [5, 15]: 0.048 g per kg final bw; Protein yield [5, 15]: 0.92 kg/day; Prothrombin time [5, 15]: 27.3* s; Red blood cells [5, 15]: 6.52* ×10^12/L; Water consumption [5, 15]: 95.9 kg/day; Dry matter intake [5, 15]: 22.9 kg/day; ALT [5, 16]: 27* U/L; Albumin [5, 16]: 36 g/L; Amylase [5, 16]: 34 U/L; Body weight [5, 16]: 675 kg; Body weight change [5, 16]: 42.2 kg; Ca [5, 16]: 2.47* mmol/L; Energy corrected milk [5, 16]: 22.7 kg/day; Fat yield [5, 16]: 0.74 kg/day; Fibrinogen [5, 16]: 0.93 g/L; Haematocrit [5, 16]: 28* %; Haemoglobin d56 [5, 16]: 109 g/L; LDH d56 [5, 16]: 1245 U/L; Milk yield [5, 16]: 27.5 kg/day; Monocytes d5 [5, 16]: 4.6e+08 L⁻¹; Ovary absolute size [5, 16]: 29.7 g; Ovary relative size [5, 16]: 0.040 g per kg final bw; Protein yield [5, 16]: 0.88 kg/day; Red blood cells [5, 16]: 6.39* ×10^12/L; Total cholesterol [5, 16]: 4.18* mmol/L; Triglycerides [5, 16]: 0.130 mmol/L; Water consumption [5, 16]: 94.6 kg/day; Dry matter intake [5, 16]: 22.8 kg/day; ALT [5, 17]: 24* U/L; Albumin [5, 17]: 35* g/L; Amylase [5, 17]: 31* U/L; Body weight [5, 17]: 670 kg; Body weight change [5, 17]: 36.6 kg; Ca [5, 17]: 2.40 mmol/L; Energy corrected milk [5, 17]: 24.7* kg/day; Fat yield [5, 17]: 0.89* kg/day; Fibrinogen [5, 17]: 1.00* g/L; Haematocrit [5, 17]: 27* %; Haemoglobin d56 [5, 17]: 103* g/L; LDH d56 [5, 17]: 1034* U/L; Mean corpuscular haemoglobin [5, 17]: 16 pg; Milk yield [5, 17]: 27.5 kg/day; Monocytes d5 [5, 17]: 0.43* ×10^9/L; Ovary absolute size [5, 17]: 25.8* g; Protein yield [5, 17]: 0.91 kg/day; Prothrombin time [5, 17]: 27.0* s; Red blood cells [5, 17]: 6.42* ×10^12/L; Total cholesterol [5, 17]: 4.18* mmol/L; Triglycerides [5, 17]: 0.124* mmol/L; Water consumption [5, 17]: 87.0* kg/day; Dry matter intake [5, 17]: 21.8* kg/day; Number of cows with signs of liver chronic inflammation (out of 8) ([5]; 0.8× group (control 2)): 0; Number of cows with signs of liver chronic inflammation (out of 8) ([5]; 1× group (control 2)): 3; DM intake less than in the control group ([5]; 2× group): 4%; Energy corrected milk yield increase compared with the control ([5]; 2× group): 7%; Number of cows with signs of liver chronic inflammation (out of 8) ([5]; 2× group (control 2)): 5; In vivo MN test result ([6]; 375, 750 and 1,500 mg/kg bw by gavage): Equivocal results; Dose showing severe symptoms and mortality ([6]; dose‐range finding test, gavage): 2,000 mg/kg bw; NOAEL (Wistar rats [7]; females): 300 mg/kg bw per day; NOAEL (Wistar rats [7]; males, effects on spermatogenesis): 100 mg 3‐NOP/kg bw per day; NOAEL (Wistar rats [8]; females): 600 mg 3‐NOP/kg bw per day; NOAEL (Wistar rats [8]; males): 100 mg 3‐NOP/kg bw per day; NOAEL for parental toxicity (Wistar rats [9]): 100 mg/kg bw per day; NOAEL for reproduction and developmental toxicity (Wistar rats [9]): at least 100 mg/kg bw per day; Maternal NOAEL (Wistar rats [10]): 300 mg/kg bw per day; Skin corrosion potential (Skin corrosion study): not corrosive to skin; Health‐based guidance value (acceptable daily intake, ADI) ([11]; NOAEL 100 mg/kg bw per day, uncertainty factor of 100): 1 mg 3‐NOP/kg bw per day; Overall NOAEL ([11]; subchronic toxicity studies in rats, mice and dogs): 100 mg/kg bw per day; Micronuclei, overall result [12]: weak increase in micronuclei; 3‐NOP concentration remaining after 16 h ([13]; 1 mg/L, anaerobic, n = 6): 0.9%; 3‐NOP concentration remaining after 16 h ([13]; aerobic control, n = 2): 39.4%; Radioactivity in the non‐dissolved fractions ([13]; sheep, goat and cow rumen fluids, 1 mg/L, 16 h at 39°C, anaerobic): ≤ 5.5%; 3‐NOP concentration remaining after 16 h ([14]; 1 mg/L, anaerobic, n = 6): 1.0%; 3‐NOP concentration remaining after 16 h ([14]; aerobic control, n = 2): 31.9%
